# Data from paper PMC3475971 (Analytical and Bioanalytical Chemistry, 2012).
# Tests used:
# Format in all cases: binding
# GAK = assay: Thermal shift assay; settings: thermal shift assay performed as described in [32]
# [1] = target: T1, cyclin G-associated kinase (GAK) (Homo sapiens, UniProt O14976); assay: Fragment screening by zonal weak affinity chromatography
# T1 sequence (O14976 20-347): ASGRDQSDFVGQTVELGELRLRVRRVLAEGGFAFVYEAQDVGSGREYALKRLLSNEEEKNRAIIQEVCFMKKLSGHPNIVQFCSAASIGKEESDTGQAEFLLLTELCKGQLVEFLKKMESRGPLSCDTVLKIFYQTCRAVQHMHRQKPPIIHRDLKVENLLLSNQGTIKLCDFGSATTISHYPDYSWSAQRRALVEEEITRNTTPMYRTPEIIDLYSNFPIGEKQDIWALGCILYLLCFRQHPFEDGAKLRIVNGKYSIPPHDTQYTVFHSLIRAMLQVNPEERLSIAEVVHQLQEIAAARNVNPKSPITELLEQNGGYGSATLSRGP
# [2] = target: T1, cyclin G-associated kinase (GAK); assay: Frontal affinity chromatography on GAK capillary column
# Outline: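 Human GAK residues 20–347 expressed in E. coli Rosetta (DE3), Ni-NTA and gel-filtration purified, tag removed with TEV protease, then coupled by reductive amination to aldehyde-silica capillary (100 × 0.5 mm). Frontal analysis: 20 mM ammonium acetate pH 6.8, 18 μL/min, 22 °C. Ligand 0.025–0.750 mM, UV 214 nm; DMSO void marker. Saturation moles versus concentration fitted (one-site plus linear nonspecific) for Btot and KD.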
Kd [1] [µM],Kd [2] [µM],SMILES,increase of melting temperature (ΔTm) of GAK (GAK) [°C]
,,O=c1c(O)c(-c2ccc(O)c(O)c2)oc2cc(O)cc(O)c12 [Quercetin],9.4
41,63,Nc1ncnc2c1ncn2[C@@H]1O[C@H](CO)[C@@H](O)[C@H]1O [adenosine],
